How the values were obtained:
[1] = molecular target: Serotonin 1 (5-HT1) receptor (Rattus norvegicus, UniProt P28564+P30940+P19327+P28565); assay: Binding affinity towards 5-hydroxytryptamine 1 receptor using [3H]5-HT as a radioligand from rat frontal cortex homogenates; assay type: tissue-based
Rattus norvegicus [2] = assay: Effect on serum corticosterone in serum of rats after sc administration (1 mg/kg dose) (experiment 1); assay type: functional, organism-based
Procedure, shortened: (§1)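 Male Wistar rats (~150 g) housed at 24 °C with lights 7 a.m.–7 p.m. Compound in dilute HCl given sc 1 h before decapitation. Serum corticosterone measured spectrofluorometrically, μg/100 mL. Five rats per group, mean ± SE. Significance set at P < 0.05 versus the vehicle control.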

Rattus norvegicus [3] = assay: Effect on serotonin in rat whole brain, after sc administration (0.03 mg/kg dose) (experiment 1); assay type: functional, organism-based
Procedure, shortened: (§2)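 Drug was given sc in dilute HCl to male Wistar rats (~150 g), with decapitation 1 h later. Whole brains were frozen on dry ice and held at −15 °C. […] Results are mean ± SE, five rats/group, P < 0.05 versus vehicle control.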

Rattus norvegicus [4] = assay: Effect on serotonin in rat whole brain, after sc administration (0.1 mg/kg dose) (experiment 1); assay type: functional, organism-based
Rattus norvegicus [5] = assay: Effect on concentration of 5HIAA in rat brain striatum after 0.3 mg/kg sc administration; assay type: functional, organism-based; parameters: dose 0.3 mg/kg
Procedure, shortened: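 Male Wistar rats (~150 g) were injected sc with drug in dilute HCl and decapitated 1 h later. Hypothalamus and striatum were dissected and frozen on dry ice. […] Results are mean ± SE, five rats/group, P < 0.05.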

Rattus norvegicus [6] = assay: Effect on serotonin in rat whole brain, after sc administration (0 mg/kg dose) (experiment 1); assay type: functional, organism-based; procedure, shortened: as §2
Rattus norvegicus [7] = assay: Effect on serotonin in rat whole brain, after sc administration (0.01 mg/kg dose) (experiment 2); assay type: functional, organism-based; procedure, shortened: as §2
Rattus norvegicus [8] = assay: Effect on serum corticosterone in serum of rats after sc administration (0.03 mg/kg dose) (experiment 1); assay type: functional, organism-based; procedure, shortened: as §1
Rattus norvegicus [9] = assay: Effect on serum corticosterone in serum of rats after sc administration (0.1 mg/kg dose) (experiment 1); assay type: functional, organism-based; procedure, shortened: as §1
Rattus norvegicus [10] = assay: Effect on 5-hydroxyindoleacetic acid in rat whole brain, after sc administration (0.03 mg/kg dose) (experiment 1); assay type: functional, organism-based; procedure, shortened: as §2
Rattus norvegicus [11] = assay: Effect on 5-hydroxyindoleacetic acid in rat whole brain, after sc administration (0.03 mg/kg dose) (experiment 2); assay type: functional, organism-based; procedure, shortened: as §2
Rattus norvegicus [12] = assay: Effect on 3,4- dihydroxyphenylacetic acid concentration in rat striatum, after 0.03 mg/kg sc administration; assay type: functional; conditions: route subcutaneous
Procedure, shortened: (§3)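 Male Wistar rats (~150 g) were given drug or apomorphine HCl sc and decapitated 1 h later. Striatal DOPAC and HVA were quantified by LC with electrochemical detection. Results are mean ± SE, five rats/group, P < 0.05.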

Rattus norvegicus [13] = assay: Effect on 3,4-dihydroxyphenylacetic acid concentration in rat striatum, after 0.1 mg/kg sc administration; assay type: functional; conditions: route subcutaneous; procedure, shortened: as §3
Rattus norvegicus [14] = assay: Effect on homovanillic acid concentration in rat striatum, after 0.3 mg/kg sc administration; assay type: functional; conditions: route subcutaneous; procedure, shortened: as §3
Rattus norvegicus [15] = assay: Effect of Metergoline on the elevation of serum corticosterone, after sc administration (0.03 mg/kg) No pretreatment; assay type: functional, organism-based
Procedure, shortened: (§4)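 Male Wistar rats (~150 g) received metergoline (3 mg/kg, ip) or no pretreatment. Drug was given sc in dilute HCl 1 h later, and rats were decapitated 1 h after that. Serum corticosterone was determined spectrofluorometrically. Results are mean ± SE, five rats/group, P < 0.05 versus the corresponding control.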

Rattus norvegicus [16] = assay: Effect of Metergoline on the elevation of serum corticosterone, after sc administration (0.1 mg/kg) No pretreatment; assay type: functional, organism-based; procedure, shortened: as §4
Rattus norvegicus [17] = assay: Effect of Metergoline on the elevation of serum corticosterone, after sc administration (0.3 mg/kg) No pretreatment; assay type: functional, organism-based; procedure, shortened: as §4
Rattus norvegicus [18] = assay: Effect of Metergoline on the elevation of serum corticosterone, after sc administration (0 mg/kg) Metergoline pretreament; assay type: functional, organism-based; procedure, shortened: as §4
Rattus norvegicus [19] = species on record: Rattus norvegicus; assay: Effect of fluoxetine on the elevation of serum corticosterone at a dose 100 ug/mL, No pretreatment; assay type: functional, organism-based
Procedure, shortened: (§5)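 Rats got fluoxetine HCl (10 mg/kg, ip) or no pretreatment. 16 h later, drug (0.3 mg/kg, sc, dilute HCl) or p-chloroamphetamine HCl (2.5 mg/kg, ip) was given, with decapitation 1 h after. Serum corticosterone was measured spectrofluorometrically. Results are mean ± SE, five male Wistar rats/group, P < 0.05.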

Rattus norvegicus [20] = species on record: Rattus norvegicus; assay: Effect of fluoxetine on the elevation of serum corticosterone, Fluoxetine pretreament; assay type: functional, organism-based; procedure, shortened: as §5
Rattus norvegicus [21] = species on record: Rattus norvegicus; assay: Effect of […] on the elevation of serum corticosterone at a dose 100 ug/mL PCPA pretreated; assay type: functional, organism-based
Procedure, shortened: as §5, with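 “p-chlorophenylalanine (300” for “fluoxetine HCl (10”, “24” for “16”, “and rats were killed” for “with decapitation”, “rats/group.” for “rats/group, P < 0.05.”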

Structure (SMILES): C[C@@H]1C=C2c3cccc4c3[C@@H](CN4)C[C@H]2N(C)C1
- IC50 [1]: 17 nM
- Concentration (Rattus norvegicus [2]): 70.8 nM/g
- Concentration (Rattus norvegicus [3]): 2.8 nM/g
- Concentration (Rattus norvegicus [4]): 2.59 nM/g
- Concentration (Rattus norvegicus [5]): < 2.38 mg/kg
- Concentration (Rattus norvegicus [6]): 2.32 nM/g
- Concentration (Rattus norvegicus [7]): 2.67 nM/g
- Concentration (Rattus norvegicus [8]): 6.5 nM/g
- Concentration (Rattus norvegicus [9]): 33.8 nM/g
- Concentration (Rattus norvegicus [10]): 1.52 nM/g
- Concentration (Rattus norvegicus [11]): 1.9 nM/g
- DOPAC concentration (Rattus norvegicus [12]): 3.81 nM/g
- DOPAC concentration (Rattus norvegicus [13]): 4.44 nM/g
- Homovanillic acid concentration (Rattus norvegicus [14]): 3.27 nM/g
- Serum corticosterone (Rattus norvegicus [15]): 6.5 µg/mL
- Serum corticosterone (Rattus norvegicus [16]): 33.8 µg/mL
- Serum corticosterone (Rattus norvegicus [17]): 46.6 µg/mL
- Serum corticosterone (Rattus norvegicus [18]): 6.2 µg/mL
- Serum corticosterone (Rattus norvegicus [19]): < 68.2 µg/mL
- Serum corticosterone (Rattus norvegicus [20]): < 61.2 µg/mL
- Serum corticosterone (Rattus norvegicus [21]): 42 µg/mL

From ChEMBL document CHEMBL1124171, “Ergolines as selective 5-HT1 agonists” (J Med Chem, 1988)
